Data reported in ChEMBL document CHEMBL1157242, “Triterpene saponins with gastroprotective effects from tea seed (the seeds of Camellia sinensis)” (2006).
Structures can show the parent of a compound that is named as a salt.

Experiments:
Settings in all cases: Gastric mucosa
Rattus norvegicus [1] = assay: Gastroprotective effect in […] assessed as inhibition of ethanol-induced gastric mucosal lesions at 5 mg/kg, po administered 1 hr prior to ethanol challenge relative to control; type: functional
How it was run: (§1)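 Male […] fasted 24-26 h with free access to water, conscious. Given agent orally at 5.0 mL/kg, suspended in 5% acacia or 0.5% CMC-Na. 1 h later, 99.5% ethanol 1.5 mL/rat by orogastric tube. After 1 h, stomach fixed with 1.5% formalin and opened. Lesion index is total lesion length (mm). Inhibition is versus vehicle controls, n = 4-6.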

Rattus norvegicus [2] = assay: Gastroprotective effect in […] assessed as inhibition of ethanol-induced gastric mucosal lesions at 5 mg/kg, po administered 1 hr prior to ethanol challenge relative to control
Rattus norvegicus [3] = assay: Gastroprotective effect in […] assessed as inhibition of ethanol-induced gastric mucosal lesions at 10 mg/kg, po administered 1 hr prior to ethanol challenge relative to control; type: functional; how it was run: as §1
Rattus norvegicus [4] = assay: Gastroprotective effect in […] assessed as inhibition of ethanol-induced gastric mucosal lesions at 15 mg/kg, po administered 1 hr prior to ethanol challenge relative to control; type: functional; how it was run: as §1
Rattus norvegicus [5] = assay: Gastroprotective effect in […] assessed as inhibition of ethanol-induced gastric mucosal lesions at 20 mg/kg, po administered 1 hr prior to ethanol challenge relative to control; type: functional; how it was run: as §1
Rattus norvegicus [6] = assay: Gastroprotective effect in […] assessed as inhibition of ethanol-induced gastric mucosal lesions at 150 mg/kg, po administered 1 hr prior to ethanol challenge relative to control; type: functional; how it was run: as §1
Rattus norvegicus [7] = assay: Gastroprotective effect in […] assessed as inhibition of ethanol-induced gastric mucosal lesions at 75 mg/kg, po administered 1 hr prior to ethanol challenge relative to control; type: functional; how it was run: as §1
Rattus norvegicus [8] = assay: Gastroprotective effect in […] assessed as inhibition of ethanol-induced gastric mucosal lesions at 300 mg/kg, po administered 1 hr prior to ethanol challenge relative to control; type: functional; how it was run: as §1

C/C=C(/C)C(=O)O[C@H]1[C@H](O)[C@@]2(CO)C(CC1(C)C)C1=CCC3[C@@]4(C)CC[C@H](O[C@@H]5O[C@H](C(=O)O)[C@@H](O)[C@H](O[C@@H]6OC[C@H](O)[C@H](O)[C@H]6O[C@@H]6OC[C@@H](O)[C@H](O)[C@H]6O)[C@H]5O[C@H]5O[C@H](CO)[C@H](O)[C@H](O)[C@H]5O)[C@@](C)(CO)C4CC[C@@]3(C)[C@]1(C)C[C@H]2O (stereo partly drawn) [THEASAPONINS A1]
inhibition in vivo at 5 mg/kg (Rattus norvegicus [1]): 37%

C/C=C(/C)C(=O)O[C@H]1[C@H](O)[C@@]2(COC(C)=O)C(CC1(C)C)C1=CCC3[C@@]4(C)CC[C@H](O[C@@H]5O[C@H](C(=O)O)[C@@H](O)[C@H](O[C@@H]6OC[C@H](O)[C@H](O)[C@H]6O[C@@H]6OC[C@@H](O)[C@H](O)[C@H]6O)[C@H]5O[C@H]5O[C@H](CO)[C@H](O)[C@H](O)[C@H]5O)[C@@](C)(CO)C4CC[C@@]3(C)[C@]1(C)C[C@H]2O (stereo partly drawn) [THEASAPONINS A2]
inhibition in vivo at 5 mg/kg (Rattus norvegicus [1]): 54.7%

C/C=C(/C)C(=O)O[C@H]1CC(C)(C)CC2C3=CCC4[C@@]5(C)CC[C@H](O[C@@H]6O[C@H](C(=O)O)[C@@H](O)[C@H](O[C@@H]7OC[C@H](O)[C@H](O)[C@H]7O[C@@H]7OC[C@@H](O)[C@H](O)[C@H]7O)[C@H]6O[C@H]6O[C@H](CO)[C@H](O)[C@H](O)[C@H]6O)[C@@](C)(C=O)C5CC[C@@]4(C)[C@]3(C)C[C@@H](O)[C@]21CO (stereo partly drawn) [ASSAMSAPONINS A]
inhibition in vivo at 5 mg/kg (Rattus norvegicus [1]): 61%

C/C=C(/C)C(=O)O[C@H]1[C@H](OC(C)=O)[C@@]2(CO)C(CC1(C)C)C1=CCC3[C@@]4(C)CC[C@H](O[C@@H]5O[C@H](C(=O)O)[C@@H](O)[C@H](O[C@@H]6OC[C@H](O)[C@H](O)[C@H]6O[C@@H]6OC[C@@H](O)[C@H](O)[C@H]6O)[C@H]5O[C@H]5O[C@H](CO)[C@H](O)[C@H](O)[C@H]5O)[C@@](C)(C=O)C4CC[C@@]3(C)[C@]1(C)C[C@H]2O (stereo partly drawn) [THEASAPONINS E1]
inhibition in vivo at 5 mg/kg (Rattus norvegicus [2]): 71.4%

C/C=C(/C)C(=O)O[C@H]1[C@H](O)[C@@]2(COC(C)=O)C(CC1(C)C)C1=CCC3[C@@]4(C)CC[C@H](O[C@@H]5O[C@H](C(=O)O)[C@@H](O)[C@H](O[C@@H]6OC[C@H](O)[C@H](O)[C@H]6O[C@@H]6OC[C@@H](O)[C@H](O)[C@H]6O)[C@H]5O[C@H]5O[C@H](CO)[C@H](O)[C@H](O)[C@H]5O)[C@@](C)(C=O)C4CC[C@@]3(C)[C@]1(C)C[C@H]2O (stereo partly drawn) [THEASAPONINS E2]
inhibition in vivo at 5 mg/kg (Rattus norvegicus [2]): 77.6%

C/C=C(/C)C(=O)O[C@H]1[C@H](OC(C)=O)[C@@]2(CO)C(CC1(C)C)C1=CCC3[C@@]4(C)CC[C@H](O[C@@H]5O[C@H](C(=O)O)[C@@H](O)[C@H](O[C@@H]6OC[C@H](O)[C@H](O)[C@H]6O[C@@H]6OC[C@@H](O)[C@H](O)[C@H]6O)[C@H]5O[C@H]5O[C@H](CO)[C@H](O)[C@H](O)[C@H]5O)[C@@](C)(CO)C4CC[C@@]3(C)[C@]1(C)C[C@H]2O (stereo partly drawn) [ASSAMSAPONINS D]
inhibition in vivo at 5 mg/kg (Rattus norvegicus [1]): 47.9%

COc1ccc2[nH]c([S+]([O-])Cc3ncc(C)c(OC)c3C)nc2c1 (stereo not drawn) [OMEPRAZOLE]
inhibition in vivo at 10 mg/kg (Rattus norvegicus [3]): 43.1%
inhibition in vivo at 15 mg/kg (Rattus norvegicus [4]): 82%
inhibition in vivo at 20 mg/kg (Rattus norvegicus [5]): 89.4%

C/C=C(/C)C(=O)O[C@H]1[C@H](O)[C@@]2(COC(C)=O)C(CC1(C)C)C1=CCC3[C@@]4(C)CC[C@H](O[C@@H]5O[C@H](C(=O)O)[C@@H](O)[C@H](O[C@@H]6OC[C@H](O)[C@H](O)[C@H]6O[C@@H]6OC[C@@H](O)[C@H](O)[C@H]6O)[C@H]5O[C@H]5O[C@H](CO)[C@H](O)[C@H](O)[C@H]5O)[C@@](C)(C(=O)OC)C4CC[C@@]3(C)[C@]1(C)C[C@H]2O (stereo partly drawn) [THEASAPONINS F3]
inhibition in vivo at 5 mg/kg (Rattus norvegicus [1]): 42.1%

NC[C@H]1CC[C@H](C(=O)Oc2ccc(CCC(=O)O)cc2)CC1 [CETRAXATE HYDROCHLORIDE]
inhibition in vivo at 150 mg/kg (Rattus norvegicus [6]): 65.6%
inhibition in vivo at 75 mg/kg (Rattus norvegicus [7]): 41.2%
inhibition in vivo at 300 mg/kg (Rattus norvegicus [8]): 79.4%
